DSG3 Ab inh: inhibitors of pemphigus antibody binding to DSG3, primary screen, biochemical, bead-based, flow cytometry, scFv-GFP. Desmoglein-3 (Homo sapiens), P32926. DSG3-coupled beads, scFv-anti-DSG3-GFP binding; stronger effect = lower value. binding (percent of control), % at 10 µM. 0.48% of 310,000 active;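 active = binding more than 3 SD below its plate's average and above zero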;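 also: hits lower antibody fragment binding to DSG3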
MEKK3 PB1 HTS: modulators of MEKK3-MEK5 PB1 binding, primary screen, biochemical, wildtype MEKK3, multiplex bead flow cytometry, Alexa488-MEK5. Mitogen-activated protein kinase kinase kinase 3 (Homo sapiens), Q99759. bead-based flow cytometry, Alexa488-MEK5 binding to MEKK3; actives lie on both sides; 0 = blocked by unlabeled MEK5, 100 = vehicle. binding response (% of control), % at 10 µM. 1.4% of 290,000 active;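 active = binding response more than 3 SD above or below the average of its plate-row segment, actives on both sides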;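 also: Alexa488 bead fluorescence after subtracting the streptavidin-only scavenger bead signal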
Apaf1 inhib: inhibitors of human Apaf-1 apoptosome, primary screen, biochemical, DEVD-Rh110 fluorescence, uHTS. Apoptotic protease-activating factor 1 (Homo sapiens), O14727. reconstituted apoptosome caspase-3 activity. inhibition, % at 20 µM. 0.71% of 330,000 active; active = inhibition of at least 40% at 20 µM;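 also: plate controls were DMSO wells for no effect and DEVD-CHO caspase inhibitor wells for full effect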
Target sequence (O14727 whole entry, looked up): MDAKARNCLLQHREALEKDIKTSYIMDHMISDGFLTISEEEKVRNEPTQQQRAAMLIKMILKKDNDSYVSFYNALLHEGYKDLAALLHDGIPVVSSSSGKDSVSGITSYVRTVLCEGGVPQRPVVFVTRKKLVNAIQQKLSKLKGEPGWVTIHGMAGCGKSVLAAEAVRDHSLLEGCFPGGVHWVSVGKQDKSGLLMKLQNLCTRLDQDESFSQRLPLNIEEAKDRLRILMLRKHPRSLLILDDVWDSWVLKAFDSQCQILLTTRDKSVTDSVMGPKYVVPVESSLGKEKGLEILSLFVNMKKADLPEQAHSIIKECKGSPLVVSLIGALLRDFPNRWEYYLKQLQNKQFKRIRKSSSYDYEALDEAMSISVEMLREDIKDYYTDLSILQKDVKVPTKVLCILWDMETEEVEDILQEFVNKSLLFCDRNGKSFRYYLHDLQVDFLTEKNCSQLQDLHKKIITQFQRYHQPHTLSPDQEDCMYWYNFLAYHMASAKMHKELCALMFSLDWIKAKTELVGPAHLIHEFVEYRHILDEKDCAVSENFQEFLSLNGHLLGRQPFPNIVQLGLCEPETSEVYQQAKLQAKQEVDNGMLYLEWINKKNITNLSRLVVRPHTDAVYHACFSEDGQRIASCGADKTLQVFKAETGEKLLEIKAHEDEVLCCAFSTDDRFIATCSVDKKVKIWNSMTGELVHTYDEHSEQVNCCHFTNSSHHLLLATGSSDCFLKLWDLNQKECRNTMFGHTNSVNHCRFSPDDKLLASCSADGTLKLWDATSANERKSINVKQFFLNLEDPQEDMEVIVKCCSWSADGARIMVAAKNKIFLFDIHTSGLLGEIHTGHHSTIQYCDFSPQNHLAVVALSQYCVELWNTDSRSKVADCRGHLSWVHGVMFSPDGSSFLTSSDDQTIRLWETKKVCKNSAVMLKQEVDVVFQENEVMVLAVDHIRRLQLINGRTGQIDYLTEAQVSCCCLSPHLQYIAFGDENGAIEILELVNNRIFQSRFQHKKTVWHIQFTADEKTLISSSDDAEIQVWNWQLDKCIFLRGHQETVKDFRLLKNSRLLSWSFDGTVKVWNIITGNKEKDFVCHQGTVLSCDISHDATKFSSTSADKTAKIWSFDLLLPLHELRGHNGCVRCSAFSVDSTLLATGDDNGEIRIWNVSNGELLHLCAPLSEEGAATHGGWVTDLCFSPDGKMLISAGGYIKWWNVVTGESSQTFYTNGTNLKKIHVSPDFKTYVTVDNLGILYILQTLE
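Assay system: Apoptosome proteins | Medium: pH 7.5 Hepes buffer with CHAPS, BSA, DTT | Also added: Cytochrome c and DEVD-Rh110 substrate | Times: 30 min plus 50 min, RT | Detection: Rhodamine 110 fluorescence at Ex 480/Em 540 nm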
MEKK2 mut-MEK5: MEK5 binding signal on mutant MEKK2 PB1, primary screen, biochemical, multiplex bead flow cytometry, Alexa488-MEK5 | Alexa488-MEK5 binding to MEKK2 mutant | 0.35% of 290,000 active | percent response, % at 10 µM; in the data active = percent response above about 24%, passing the limit was not always enough
MEKK2wt PB1 HTS: modulators of MEK5 binding to wildtype MEKK2, primary screen, biochemical, multiplex bead flow cytometry, Alexa488-MEK5; Mitogen-activated protein kinase kinase kinase 2 (Homo sapiens), Q9Y2U5; Alexa488-MEK5 binding to MEKK2 WT; actives lie on both sides; binding response (% of control), % at 10 µM; 1.1% of 290,000 active; AID 1531, 2009; in the data active = binding response below about 67% or above about 130%
UBC13 polyUb: UBC13 polyubiquitin chain formation inhibitors, primary screen, biochemical, TR-FRET, uHTS. 0.47% of 330,000 active. Ubiquitin-conjugating enzyme E2 N (Homo sapiens), P61088. inhibition, % at 20 µM; in the data active = inhibition above about 45%, passing the limit was not always enough
Apaf-1 inh conf2: Apaf-1 inhibitors, single-dose retest, confirmation, biochemical, fluorescence, DEVD-Rh110, 20 µM; AID 504614, 2011; shares compounds with Apaf1 inhib; 25% of 1,800 active; inhibition, % at 20 µM; reconstituted apoptosome, caspase-3 DEVD-Rh110 fluorescence;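 active = mean inhibition of at least 40% at 20 µM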;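 also: plate controls were DMSO wells for no effect and DEVD-CHO caspase inhibitor control wells for full effect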
Rh110 interf inh: Rh110 fluorescence interference by putative Apaf-1 inhibitors, confirmation, artefact control for Apaf-1 inhibitor project, biochemical, 20 µM | shares compounds with Apaf1 inhib | quenched caspase reaction | activation (fluorescence interference), % at 20 µM | 1,800 tested, under 10 active;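 active = signal rise of 40% or more at 20 µM, treated as a fluorescence artifact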
Apaf1 inh interf: fluorescence interference of Apaf-1 inhibitor hits, dose response, artefact control for Apaf-1 inhibitor project. 460 tested, under 10 active. shares compounds with Apaf1 inhib. fluorescence interference counterscreen, Apaf-1 assay format. IC50, µM; call rule not given here
An asterisk follows results filed as active. Sampled rows, rich in hits. Any-hit rate of the full collection: about 3.2%.

COc1cccc(/C=N/NC(=O)NC23CC4CC(CC(C4)C2)C3)c1O was read as DSG3 Ab inh 102, Apaf1 inhib 40*, UBC13 polyUb -5, Apaf-1 inh conf2 15 and Rh110 interf inh 4.
O=C(O)c1ccc(S(=O)(=O)/N=C2\C=C(Nc3ccccc3F)C(=O)c3ccccc32)cc1 was read as DSG3 Ab inh 107, MEKK3 PB1 HTS 100, Apaf1 inhib 96*, MEKK2 mut-MEK5 0, MEKK2wt PB1 HTS 95, UBC13 polyUb -168, Apaf-1 inh conf2 98*, Rh110 interf inh -4 and Apaf1 inh interf >100.
CCN(CC(=O)Nc1cc(S(=O)(=O)N2CCOCC2)ccc1Cl)Cc1ccccc1 was read as DSG3 Ab inh 106, Apaf1 inhib 42*, UBC13 polyUb 17, Apaf-1 inh conf2 29 and Rh110 interf inh 9.
`CCN(CC(=O)NCc1cccs1)C(=O)CCCOc1ccc(C(C)(C)C)cc1` gave DSG3 Ab inh 103, Apaf1 inhib 42*, UBC13 polyUb 10, Apaf-1 inh conf2 34 and Rh110 interf inh 11.
O=C(CCN1C(=O)S/C(=C/c2ccccc2)C1=O)Nc1ccc(O)c(C(=O)O)c1 was read as DSG3 Ab inh 131, MEKK3 PB1 HTS 97, Apaf1 inhib 2, MEKK2 mut-MEK5 -7, MEKK2wt PB1 HTS 96 and UBC13 polyUb -11.
Screening O=[N+]([O-])c1ccc(N2CCN(Cc3ccc([N+](=O)[O-])o3)CC2)cc1 returned DSG3 Ab inh 100, MEKK3 PB1 HTS 101, Apaf1 inhib 2, MEKK2 mut-MEK5 6, MEKK2wt PB1 HTS 109 and UBC13 polyUb -20.
Screening COCCn1c(C)cc(C(=O)COC(=O)/C=C/c2ccc(OC)cc2OC)c1C returned DSG3 Ab inh 92, Apaf1 inhib 13 and UBC13 polyUb 0.
For COc1ccc(CN=Cc2[nH]c3ccc(Br)c(Cl)c3c2O)cc1 the results were DSG3 Ab inh 103, Apaf1 inhib 45*, UBC13 polyUb -71, Apaf-1 inh conf2 41*, Rh110 interf inh -1 and Apaf1 inh interf >100.
Screening COc1ccc2ccccc2c1C1CC(=O)N2CN(Cc3ccco3)CSC2=C1C#N (stereo unspecified) returned DSG3 Ab inh 100, MEKK3 PB1 HTS 101, Apaf1 inhib 52*, MEKK2 mut-MEK5 3, MEKK2wt PB1 HTS 104, UBC13 polyUb -6, Apaf-1 inh conf2 32 and Rh110 interf inh 8.
For CCN(CC)c1ccc(/C=C(\C#N)C(N)=O)cc1 the results were DSG3 Ab inh 103, MEKK3 PB1 HTS 103, MEKK2 mut-MEK5 -6 and MEKK2wt PB1 HTS 97.
For O=S(=O)(NCC(c1ccccc1)N1CCNCC1)c1ccc(Cl)cc1 (stereo unspecified) the results were DSG3 Ab inh 102, MEKK3 PB1 HTS 100, Apaf1 inhib 43*, MEKK2 mut-MEK5 3, MEKK2wt PB1 HTS 108, UBC13 polyUb 23, Apaf-1 inh conf2 13 and Rh110 interf inh 12.

Assay outcomes: PubChem BioAssay, several laboratories
